Measurements: ChEMBL document CHEMBL2069211, “Busseihydroquinones A-D from the roots of Pentas bussei” (J Nat Prod, 2012)
Calls of active or inactive are those of the source. No cut-off for these calls is given here.

Experiments:
Plasmodium falciparum [1] = test: Antiplasmodial activity against chloroquine-sensitive Plasmodium falciparum D6 by SYBR green I-based assay; format: functional, organism-based
Procedure, shortened: (§1)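 Drug susceptibility is measured with the SYBR Green I-based in vitro malaria assay. Chloroquine and mefloquine run alongside as reference drugs. IC50 is the mean of at least 3 independent experiments.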

Plasmodium falciparum [2] = test: Antiplasmodial activity against chloroquine-resistant Plasmodium falciparum W2 by SYBR green I-based assay; format: functional, organism-based; procedure, shortened: as §1
[3] = Toxicity against human MCF7 cells incubated for 48 hrs by PrestoBlue cell viability reagent based assay; conditions: read-out: LD50
Procedure, shortened: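 MCF-7 cells are grown in DMEM with 10% FBS, 2 mM L-glutamine and penicillin/streptomycin at 37 °C in 5% CO2. They are seeded for exponential growth and preincubated 24 h. Drug or DMSO vehicle (0.1% or 1.0% v/v) is then added for 48 h. PrestoBlue absorbance is read at 570 nm (600 nm reference). Viability is expressed as % of vehicle, six replicates, with repeated independent experiments.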

[4] = Selectivity index, ratio of LD50 for human MCF7 cells to IC50 for chloroquine-sensitive Plasmodium falciparum D6; format: toxicity, cell-based; conditions: read-out: Selectivity Index
Procedure, shortened: (§2)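 The selectivity index is the MCF-7 LD50 (48 h PrestoBlue assay) divided by the P. falciparum IC50 (SYBR Green I assay) for the same strain.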

[5] = Selectivity index, ratio of LD50 for human MCF7 cells to IC50 for chloroquine-resistant Plasmodium falciparum W2; format: toxicity, cell-based; conditions: read-out: Selectivity Index; procedure, shortened: as §2
Escherichia coli = test: Antimicrobial activity against Escherichia coli at 0.1 mg/disc incubated for 24 to 72 hrs by disc diffusion assay; format: functional, organism-based
Procedure, shortened: (§3)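 Paper discs loaded with sample are laid on seeded agar plates, in triplicate under sterile conditions. Incubation is at 37 °C for E. coli, S. aureus and C. albicans, and at 25 °C for A. niger. Streptomycin (bacteria) and nystatin (fungi) serve as standards at 0.1 mg/100 μL. Sample solvents serve as controls.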

Staphylococcus aureus = test: Antimicrobial activity against Staphylococcus aureus at 0.1 mg/disc incubated for 24 to 72 hrs by disc diffusion assay; format: functional, organism-based; procedure, shortened: as §3
Candida albicans = test: Antimicrobial activity against Candida albicans at 0.1 mg/disc incubated for 24 to 72 hrs by disc diffusion assay; format: functional, organism-based; procedure, shortened: as §3
Aspergillus niger = test: Antimicrobial activity against Aspergillus niger at 0.1 mg/disc incubated for 24 to 72 hrs by disc diffusion assay; format: functional, organism-based; procedure, shortened: as §3

Row | SMILES | IC50 (Plasmodium falciparum [1]) [µM] | IC50 (Plasmodium falciparum [2]) [µM] | CC50 at 48 h [3] [µM] | selectivity ratio [4] | selectivity ratio [5] | inhibition zone (IZ) (Escherichia coli) | inhibition zone (IZ) (Staphylococcus aureus) | inhibition zone (IZ) (Candida albicans) | inhibition zone (IZ) (Aspergillus niger)
1 | COC(=O)c1cc(OC)c2cc(O)c3c(c2c1O)C=CC(C)(CCC=C(C)C)O3 (racemic) | 30.6 | 85 | 86.4 | 2.83 | 1.02 | inactive | inactive | inactive | inactive
2 | COc1cc(C(=O)O)c(O)c2ccc3c(c12)C=CC(C)(CCC=C(C)C)O3 (racemic) [BUSSEIHYDROQUINONE C] | 32.6 | 60.1 | > 272 | > 8.32 | > 4.52 | inactive | inactive | inactive | inactive
3 | COc1cc(C(=O)O)c(O)c2ccc3c(c12)C=C1/C(=C(\C)C=O)CCC1(C)O3 (racemic) [BUSSEIHYDROQUINONE D] | 19.6 | 80.1 | > 262 | > 13.4 | > 3.27 | inactive | inactive | inactive | inactive
4 | COC(=O)c1cc(OC)c2cc(OC)c(OC)c(O)c2c1O [BUSSEIHYDROQUINONE A] | 36 | 144 | 304 | 8.44 | 2.11 | inactive | inactive | inactive | inactive
5 | COc1cc(C(=O)O)c(O)c2ccc3c(c12)C=CC(C)(C)O3 [BUSSEIHYDROQUINONE B] | 27.8 | 126 | 374 | 13.4 | 2.96 | inactive | inactive | inactive | inactive
6 | OC(c1cc(C(F)(F)F)nc2c(C(F)(F)F)cccc12)C1CCCCN1 (stereo unspecified) [MEFLOQUINE] | 0.029 |  |  |  |  |  |  |  | 
